Broadly, the pIC50 is the IC50 on a negative log10 scale, so that one unit is a factor of ten. A word on the pKi: it is the Ki on a negative log10 scale, so that one unit is a factor of ten. A lower pKi goes with a high Ki. The LD50 is the dose expected to kill half of the subjects tested. A low value points to a more toxic substance.

Results on five compounds are retold here after ChEMBL document CHEMBL1130028, “A comparison of structure-activity relationships between spermidine and spermine analogue antineoplastics” (J Med Chem, 1997).

Data set [1] concerns L1210. The data set is described as follows: Percentage of putrescine after 48 hr exposure to the compound (500(100)uM )in L1210 cells. The format is functional, Mus musculus. Summed up:
(§1)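 Log-phase L1210 cells were treated for 48 h with analogue at two concentrations. Cells were washed twice in cold RPMI-1640 and extracted with 0.6 N HClO4. Putrescine, spermidine and spermine were quantified by HPLC of dansyl derivatives and given as percent of untreated controls. Runs were in triplicate with untreated controls.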

Data set [2] has as its system L1210. The data set can be described thus: Percentage of spermidine after 48 hr of exposure to the compound (500(100)uM ) in L1210 cells. The format is functional, Mus musculus. Summed up: as §1
The test system of data set [3] is L1210. The data set is described as follows: Percentage of spermine after 48 hr exposure to the compound (100(10)uM ) in L1210 cells. The format is functional, Mus musculus. In short, it runs like this: as §1
The test system of data set [4] is L1210. The data set is described as follows: Intracellular levels in L1210 cells following 500 uM exposure. The data set is classed as functional, Mus musculus. In short, it runs like this:
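L1210 cells were grown 48 h in medium containing 500 μM analogue. Cellular contents were analysed by HPLC of dansyl derivatives and given as pmol/10^6 cells, as parent drug and metabolites with the % of total drug in the cell.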

Data set [5] concerns L1210. The data set is described as follows: Growth inhibitory activity against L1210 cells (96h). The format is functional, cell-based. The following applies: Mus musculus, L1210, 96 h. In short, it runs like this: (§2)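 Murine L1210 leukemia cells were kept in log growth in RPMI-1640 with 10% fetal calf serum or NuSerum, HEPES-MOPS buffer and 1 mM aminoguanidine. IC50 is the concentration giving 50% of untreated control growth, as the mean of at least two experiments.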

Data set [6] has as its system L1210. The data set can be described thus: Percentage of putrescine after 48 hr exposure to the compound (100(10)uM) in L1210 cells. The data set is classed as functional, Mus musculus. In short, it runs like this:
as §1

Data set [7] addresses T1, S-adenosylmethionine decarboxylase proenzyme 1 (Mus musculus) (UniProt P0DMN7).
T1 sequence (whole entry): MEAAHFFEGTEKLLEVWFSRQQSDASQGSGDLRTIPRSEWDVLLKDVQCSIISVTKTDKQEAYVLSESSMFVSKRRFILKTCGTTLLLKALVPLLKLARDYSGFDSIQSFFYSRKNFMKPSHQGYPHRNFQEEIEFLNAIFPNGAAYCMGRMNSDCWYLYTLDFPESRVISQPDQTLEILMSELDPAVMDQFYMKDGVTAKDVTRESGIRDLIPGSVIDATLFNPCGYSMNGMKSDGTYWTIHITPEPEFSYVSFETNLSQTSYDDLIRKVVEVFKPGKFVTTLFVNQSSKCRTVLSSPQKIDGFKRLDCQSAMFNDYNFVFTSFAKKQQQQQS
The data set is described as follows: Effect on S-Adenosyl-methionine decarboxylase (AdoMetDC) tested at 1 uM at 6 hour in L1210 cells. The format is functional, cell-based. Summed up:
(§3)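 L1210 cells were exposed to 1 μM analogue, for 4 h (ODC) or 6 h (AdoMetDC). Activity was measured as 14CO2 released from [14C]carboxyl-labelled L-ornithine (ODC) or S-adenosyl-L-methionine (AdoMetDC) and given as percent of untreated control. Each run included DEHSPM-treated positive controls. Values are the mean of at least three experiments.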

Data set [8] concerns L1210. The data set can be described thus: Growth inhibitory activity against L1210 cells (48h). The format is functional, cell-based. The conditions noted are these: Mus musculus, L1210, 48 h. Summed up: as §2
Data set [9] concerns L1210. The data set can be described thus: Percentage of spermine after 48 hr exposure to the compound (500(100)uM ) in L1210 cells. The data set is classed as functional, Mus musculus. In short, it runs like this:
as §1

In data set [10] the target is Spermidine/spermine N(1)-acetyltransferase (SAT) (Mus musculus) (UniProt Q6P8J2+P48026). The data set is described as follows: Effect on Spermidine/Spermine-Acetyltransferase (SSAT ) at 10 uM at 48 hour in L1210 cells. The data set is classed as functional, cell-based. In short, it runs like this: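 L1210 cells were exposed to 10 μM triamine for 48 h. SSAT activity was taken as [14C]N1-acetylspermidine formed from spermidine and [14C]acetyl-CoA, given as percent of untreated control. DENSPM-treated cells served as positive control. Values are the mean of at least three experiments.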

Data set [11] is described as follows: Effect on ornithine decarboxylase (ODC) tested at 1 uM at 4 hour in L1210 cells. The format is functional, Mus musculus. In short, it runs like this:
as §3

The subject of data set [12] is L1210. The data set can be described thus: Percentage of spermidine after 48 hr of exposure to the compound (100(10)uM ) in L1210 cells. The format is functional, Mus musculus. Summed up: as §1
A short description of data set [13]: Binding affinity values for polyamine transporter was determined.
For data set [14], the system named is L1210. The data set is described as follows: Percentage of spermidine after 48 hr of exposure to the compound (500(15)uM ) in L1210 cells. The format is functional, Mus musculus. Summed up: as §1
Data set [15] concerns L1210. The data set is described as follows: Percentage of spermine after 48 hr exposure to the compound (500(15)uM ) in L1210 cells. The data set is classed as functional, Mus musculus. Summed up: (§4)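 Log-phase murine L1210 leukemia cells (RPMI-1640, 10% fetal calf serum or NuSerum, HEPES-MOPS buffer, 1 mM aminoguanidine) exposed 48 h to analogue at two concentrations. Cells washed twice in cold RPMI-1640 and extracted with 0.6 N HClO4. Spermine in extracts quantified by HPLC of DANSYL derivatives and expressed as percent of untreated controls. Triplicate flasks per condition.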

Data set [16] concerns L1210. The data set is described as follows: Percentage of putrescine after 48 hr exposure to the compound (500(15)uM ) in L1210 cells. The format is functional, Mus musculus. In short, it runs like this:
as §1

In data set [17] the test system is L1210. The data set can be described thus: Percentage of spermidine after 48 hr of exposure to the compound (100(3)uM ) in L1210 cells. The format is functional, Mus musculus. Summed up: as §1
Data set [18] relates to L1210. The data set can be described thus: Percentage of putrescine after 48 hr exposure to the compound (100(3)uM ) in L1210 cells. The data set is classed as functional, Mus musculus. Summed up: as §1
For data set [19], the system named is L1210. The data set can be described thus: Percentage of spermidine after 48 hr of exposure to the compound (15(0.15)uM ) in L1210 cells. The data set is classed as functional, Mus musculus. Summed up:
as §1

In data set [20] the test system is L1210. The data set is described as follows: Percentage of spermine after 48 hr exposure to the compound (15(0.15)uM ) in L1210 cells. The data set is classed as functional, Mus musculus. Summed up: as §1
Data set [21] relates to L1210. The data set can be described thus: Percentage of spermine after 48 hr exposure to the compound (75(0.75)uM ) in L1210 cells. The data set is classed as functional, Mus musculus. Summed up: as §4
For data set [22], the system named is L1210. The data set can be described thus: Percentage of putrescine after 48 hr exposure to the compound (15(0.15)uM ) in L1210 cells. The format is functional, Mus musculus. In short, it runs like this:
as §1

Data set [23] deals with L1210. The data set is described as follows: Percentage of putrescine after 48 hr exposure to the compound (75(0.75)uM ) in L1210 cells. The format is functional, Mus musculus. Summed up:
as §1

For data set [24], the system named is L1210. The data set can be described thus: Percentage of spermidine after 48 hr of exposure to the compound (75(0.75)uM ) in L1210 cells. The data set is classed as functional, Mus musculus. Summed up:
as §1

Data set [25] relates to L1210. The data set is described as follows: Percentage of putrescine after 48 hr exposure to the compound (125 uM ) in L1210 cells. The format is functional, Mus musculus. Summed up: as §1
Data set [26] relates to L1210. The data set can be described thus: Percentage of spermidine after 48 hr of exposure to the compound (125 uM ) in L1210 cells. The data set is classed as functional, Mus musculus. In short, it runs like this: as §1
Data set [27] has as its system L1210. The data set is described as follows: Percentage of spermidine after 48 hr of exposure to the compound (25(10)uM ) in L1210 cells. The format is functional, Mus musculus. In short, it runs like this: as §1
Data set [28] has as its system L1210. The data set can be described thus: Percentage of spermine after 48 hr exposure to the compound (125 uM ) in L1210 cells. The format is functional, Mus musculus. In short, it runs like this: as §1
In data set [29] the test system is L1210. The data set is described as follows: Percentage of putrescine after 48 hr exposure to the compound (25(10)uM ) in L1210 cells. The data set is classed as functional, Mus musculus. Summed up: as §1
Data set [30] in a line: The chronic lethal dose administered as intraperitoneal injection in mice. The format is ADME. The following applies: mouse, in vivo, ip. Summed up:
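Female CD-1 mice, 10–12 weeks old. Analogue given as hydrochloride salt by ip injection three times daily for 6 days (18 doses). Appetite, weight and appearance monitored daily, and lethality scored 10 days after the final dose.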

pIC50, pKi: −log10 of the molar value. A value given as a limit tells only on which side of the number the result lay.

Chain of Spermidine/spermine N(1)-acetyltransferase (SAT) (Mus musculus) (P48026 whole entry, looked up): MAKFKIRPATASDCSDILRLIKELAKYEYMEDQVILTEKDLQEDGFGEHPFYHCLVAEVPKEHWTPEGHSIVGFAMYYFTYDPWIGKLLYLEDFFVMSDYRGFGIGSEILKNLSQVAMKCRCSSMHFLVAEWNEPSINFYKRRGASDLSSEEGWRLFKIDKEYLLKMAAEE
Chain of Spermidine/spermine N(1)-acetyltransferase (SAT) (Mus musculus) (Q6P8J2 whole entry, looked up): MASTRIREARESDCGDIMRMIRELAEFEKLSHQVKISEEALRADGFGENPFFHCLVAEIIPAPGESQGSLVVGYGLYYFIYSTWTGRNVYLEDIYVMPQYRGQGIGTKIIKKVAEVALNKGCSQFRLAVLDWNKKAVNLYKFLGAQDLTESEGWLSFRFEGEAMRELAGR

As to `CCNCCCNCCCNCC`, the Polyamine was found to be 0% in [1]; 7% in data set [2]; 74% in data set [3]; 0% in data set [6]; 47% in data set [9]; 17% in data set [12]. The “Picoequivalents of amine/10e6 cells” value in data set [4] is on record as 13700. Moreover, the pIC50 in data set [5] is 5.00; in data set [8], below 4.00. The AdoMetDC in data set [7] was found to be 45%. In data set [10], this compound had an SSAT of 780%. Besides, the ODC in data set [11] was determined as 80%. This compound also showed a pKi in data set [13] of 3.60.
Consider `CCCNCCCCNCCCNCCC`, for which the Polyamine is listed as 12% in data set [14]; 99% in [15]; 0% in [16]; 35% in data set [17]; 6% in data set [18]. Also, the “Picoequivalents of amine/10e6 cells” value in data set [4] was found to be 15330. Also, the pIC50 in data set [5] is 4.48; in data set [8], below 4.00. The compound further had an AdoMetDC in [7] of 107%. In data set [10], this compound gave an SSAT of 1030%. This compound also registered an ODC in data set [11] of 75%. The compound also showed a pKi in data set [13] of 4.59.
For the compound `CCNCCCCCNCCCCCNCC`, the Polyamine is recorded as 55% in data set [19]; 97% in [20]; 73% in data set [21]; 0% in data set [22]; 0% in data set [23]; 23% in data set [24]. For the same compound, in [4], the “Picoequivalents of amine/10e6 cells” value is given as 9010. For the same compound, the results for the pIC50 in [5] and in [8] were 6.15 and 4.96, respectively. Moreover, in data set [7], the AdoMetDC was determined as 109%. The compound further gave an SSAT in [10] of 90%. In data set [11], this compound displayed an ODC of 100%. Further, the pKi in data set [13] was 3.77.
For `CCNCCCCNCCCCNCC`, the Polyamine in data set [25] is given as 0%; in [26] it was 3%; in data set [27], 6%; in data set [28], 97%; in data set [29], 0%. Besides, in data set [4], the “Picoequivalents of amine/10e6 cells” value amounted to 16920. Also, the pIC50 in data set [5] is 6.46; in [8], 4.66. For the same compound, the AdoMetDC in [7] turned out to be 90%. Also, the SSAT in data set [10] was found to be 640%. For the same compound, in [11], the ODC is reported as 47%. In [13], this compound had a pKi of 4.72.
In turn, `CCNCCCCNCCCCCNCCCCNCC` came in with an LD50 in [30] of 48 mg/kg/day.
